High-throughput results as filed in PubChem BioAssay.
Compounds with a hit are over-represented: about 0.77% of the library has one in this group of screens.
hIAP inh – blocks human intestinal alkaline phosphatase | 330,000 compounds, 0.12% hits | P09923 | inhibition, % at 10 µM | purified IAP, CDP-Star luminescence, 30 min;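 active = inhibition reaching a set limit with compound at 10 µM in the primary screen, cut at about 35% in these data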
Target sequence (P09923 whole entry, looked up): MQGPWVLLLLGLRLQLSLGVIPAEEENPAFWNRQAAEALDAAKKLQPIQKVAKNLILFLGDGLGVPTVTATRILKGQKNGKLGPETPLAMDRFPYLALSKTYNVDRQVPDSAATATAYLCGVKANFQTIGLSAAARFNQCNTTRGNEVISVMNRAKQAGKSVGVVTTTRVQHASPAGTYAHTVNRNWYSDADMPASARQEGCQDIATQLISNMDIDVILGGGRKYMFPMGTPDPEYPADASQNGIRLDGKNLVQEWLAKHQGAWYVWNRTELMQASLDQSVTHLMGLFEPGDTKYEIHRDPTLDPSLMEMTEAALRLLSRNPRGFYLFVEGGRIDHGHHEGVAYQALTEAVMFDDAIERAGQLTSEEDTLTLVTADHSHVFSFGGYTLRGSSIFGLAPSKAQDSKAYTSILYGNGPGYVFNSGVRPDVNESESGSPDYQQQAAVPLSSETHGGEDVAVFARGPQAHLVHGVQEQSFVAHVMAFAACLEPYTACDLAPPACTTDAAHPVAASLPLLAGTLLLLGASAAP
bIAP inhibitor – blocks bovine intestinal alkaline phosphatase activity | purified bovine IAP, CDP-star luminescence, 30 min | inhibition, % at 20 µM | 190,000 tested, under 10 active | AID 1019;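 active = over 50% inhibition of intestinal alkaline phosphatase at 20 µM in the single-dose screen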
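System: Purified bovine intestinal alkaline phosphatase (IAP) enzyme | Input: IAP diluted 1/65,000,000 in the well | Also added: CDP-star chemiluminescent phosphatase substrate, 30 µM final | Dosing: 20 µM single dose | Times: Enzyme reaction for 30 min at room temperature | Detection: Luminescence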
bIAP activator – increases bovine intestinal alkaline phosphatase activity; AID 1016; 200,000 compounds, 0.17% hits; purified bovine IAP, CDP-star luminescence, 30 min; hits give high values; fold of DMSO-control signal, blank-subtracted; activation factor at 20 µM;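 active = activation factor of 2 or more at 20 µM, a signal rise over negative controls twice the positive control's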
mIAP block – mouse IAP inhibition. 330,000 compounds, 0.2% hits. inhibition, % at 10 µM. purified mouse IAP, CDP-Star luminescence, 30 min. AID 2806;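 active = inhibition of at least 40% at 10 µM in the primary screen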
hIAP act – increases human intestinal alkaline phosphatase activity. P09923. purified human IAP, CDP-Star luminescence, 30 min; hits give high values; 1 = vehicle-only enzyme, 0 = enzyme-free background. activation factor at 10 µM. 330,000 compounds, 0.16% hits. AID 2524;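 active = activation factor of the enzyme at least 2-fold when tested at 20 µM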
mIAP activ – increases mouse intestinal alkaline phosphatase activity. activation factor at 10 µM. 330,000 compounds, 0.24% hits. muIAP, CDP-Star luminescence, 30 min; hits give high values; 1 = vehicle-only enzyme signal, 0 = enzyme-free wells;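 active = activation factor of at least 2 at 20 µM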
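Assay system: mouse IAP enzyme / Compound: DMSO-dissolved test compounds / Timing: 30 min, room temperature / Measured by: luminescence from enzymatic CDP-Star hydrolysis / Control set: DMSO-only wells, enzyme-free buffer wells as negative control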
hIAP act conf – human IAP activation confirmation; activation (%Activity, negative = activation), % at 8.3 µM; AID 434926; 880 compounds, 10% hits; purified IAP, CDP-Star luminescence, 30 min; hits give low values; shares compounds with hIAP act;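 active = at least twofold enzyme activation in any of six single-dose repeats, which the averaged readout prints as negative percent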
mIAP inh confirm – mouse IAP inhibition confirmation; AID 434971; 11,000 compounds, 4.7% hits; shares compounds with mIAP block; inhibition, % at 10 µM; purified mouse IAP, CDP-Star luminescence, 30 min;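 active = inhibition of at least 40% at 10 µM in either of the two replicates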
Numbers stand for hits; - = inactive; . = no result shown.

SMILES | hIAP inh | bIAP inhibitor | bIAP activator | mIAP block | hIAP act | mIAP activ | hIAP act conf | others
CC1=NN(c2ccccc2)C(=O)/C1=C\C=C1\N(C)c2ccccc2C1(C)C | 40.4 | - | - | 40.3 | - | - | -
COc1cccc(NC(=O)Nc2ccc(C)c(Cl)c2)c1 | - | - | - | - | - | 4.1 | . | mIAP inh confirm=-
COc1cccc(N2CCN(C(=O)c3cc(C)oc3C)CC2)c1 | - | . | . | - | - | - | .
O=C(O)CC(C(=O)O)N1C(=O)/C(=C/c2ccc(-c3nc4ccccc4s3)o2)SC1=S (centres undefined) | - | - | - | 63 | - | - | . | mIAP inh confirm=62
COCCNS(=O)(=O)c1ccc2c(c1)oc(=O)c1cc(S(=O)(=O)NCCOC)ccc12 | - | - | - | - | - | - | .
CC(=O)Nc1nc(-c2ccc(Br)s2)cs1 | - | - | - | - | 2.2 | - | -
Cc1ccc(NC(=O)CN(C)S(=O)(=O)c2ccc3[nH]c(=O)oc3c2)c(C)c1 | - | . | . | 62.6 | - | - | . | mIAP inh confirm=88.2
Cc1ccc(S(=O)(=O)/N=C2/NC(=O)/C(=C\c3cc(Br)cc(Br)c3O)S2)cc1 | - | . | . | 42.9 | - | - | . | mIAP inh confirm=49.4
Cc1ccc(NC(=O)c2cc(C)nc3ccccc23)c(C)c1 | - | . | . | - | - | - | .
CCOC(=O)CSc1cc(CS(=O)c2ccc(Cl)cc2)nc(-c2ccccc2)n1 (centres undefined) | - | - | - | - | - | - | .
O=C1c2ccccc2C(=O)C1c1ccc(O)cc1 | - | - | - | - | - | - | .
Cc1cccc(N(CC(N)=O)C2SC(=O)N(c3ccccc3)C2=O)c1 (centres undefined) | - | - | - | - | - | - | .
CCN(Cc1ccc(OC)c(F)c1)C(=O)/C=C/c1ccc(S(=O)(=O)N2CCOCC2)cc1 | - | . | . | - | - | - | .
Cc1cc(/C=C2\SC(=S)NC2=O)c(C)n1C | - | - | - | 59.4 | - | - | . | mIAP inh confirm=62.2
Cc1cccc(NC(=O)c2cc(-c3cc(C)c(C)cc3O)n[nH]2)c1 | - | . | . | - | - | - | .
COc1cc(/C=C/C(=O)O)ccc1O | - | . | . | - | - | - | .
CC(CNC(=O)CCc1nnc2ccc(N3CCC4(CC3)OCCO4)nn12)c1ccccc1 (centres undefined) | - | . | . | - | - | - | .
Cc1ccc(-c2nn(-c3ccc(F)cc3)cc2C(=O)N2CCN(C3CCS(=O)(=O)C3)CC2)cc1 (centres undefined) | - | . | . | - | - | - | .
C/C(=N\N(Cc1ccccc1)c1ccccc1)c1ccncc1 | 38.9 | - | - | - | - | - | -
COc1ccc(N2CCN(CNC(=O)c3ccccc3)CC2)cc1 | - | . | . | - | - | - | .
O=C(COC(=O)c1c(F)cccc1F)Nc1ccccc1OC(F)F | - | . | . | - | - | - | .
CCc1ccc(C2C(C#N)=C(N)N(N(C)C)C3=C2C(=O)CCC3)cc1 (centres undefined) | - | . | . | - | - | - | .
CC(C)(C)OC(=O)NCCCC[C@H](NC(=O)c1nc[nH]c1C(=O)NCc1ccccc1)C(=O)OC(C)(C)C | - | - | - | - | - | - | .
O=C(NN1C(=O)/C(=C/c2ccc(O)c(O)c2)SC1=S)c1ccccc1 | 69 | . | . | 44 | - | - | - | mIAP inh confirm=78
CCN(CC)C(=O)Cc1cc(C(=O)O)c2ccccc2n1 | - | - | - | - | 2.03 | - | -
SMILES | hIAP inh | bIAP inhibitor | bIAP activator | mIAP block | hIAP act | mIAP activ | hIAP act conf | others
Cc1nnc(NC(=O)CSc2ccc(-c3ccccn3)nn2)s1 | - | - | - | - | - | - | .
O=S(=O)(NCc1cn2ccccc2n1)c1ccccc1F | - | . | . | - | - | - | .
COc1cc(/C=N/n2c(-c3n[nH]c4c3CCC4)n[nH]c2=S)cc(OC)c1O | - | . | . | - | - | - | .
Cc1cc(C)n(C(=O)CN2C(=O)CCC2=O)n1 | - | - | - | - | - | - | .
O=C(N/N=C/c1cn(Cc2cccc(F)c2)c2ccccc12)c1cc(O)cc(O)c1 | - | . | . | 67.6 | - | - | . | mIAP inh confirm=67.3
Cc1ccc2oc(C(=O)Nc3nonc3C)c(C)c2c1 | 37.9 | . | . | - | - | - | -
O=C(O)CC(C(=O)O)N1C(=O)/C(=C/C=C/c2ccco2)SC1=S (centres undefined) | - | . | . | 74 | - | - | . | mIAP inh confirm=80
NS(=O)(=O)c1cccc(C(=O)NC2CCSc3ccccc32)c1 (centres undefined) | - | . | . | - | - | - | .
Cc1ccc(NC(=O)CCC(=O)NNC(=S)Nc2ccccc2)c(C)c1 | - | - | - | - | 2.06 | - | -
O=c1c2c(O)cc(O)cc2oc2c(O)ccc(O[C@H]3O[C@@H](CO)[C@H](O)[C@@H](O)[C@@H]3O)c12 | - | . | . | - | - | - | .
O=C(O)COn1c(-c2ccc(Cl)cc2)nc2ccc(Cl)cc21 | - | - | - | - | 2.16 | - | -
CCC(=O)c1ccc(OCC(=O)OC(C)C(=O)NCc2ccc3c(c2)OCO3)cc1 (centres undefined) | - | . | . | - | - | - | .
Cc1ccc(S(=O)(=O)NC(CCc2ccccc2)CC(=O)C(C)(C)C)cc1 (centres undefined) | - | - | - | - | - | - | .
COc1cc(OC)cc(C(=O)NNC(=O)c2nn(C)c(=O)c3ccccc23)c1 | - | . | . | - | 2.06 | - | -
COc1ccc(-n2c(=O)[nH]c3c(C(N)=O)nc(C4CCCCC4)nc32)cc1 | - | - | - | - | - | - | .
COc1ccc(-c2cc(C(=O)NNC(=O)c3csc(N4CCOCC4)n3)c3ccccc3n2)cc1OC | - | . | . | - | 2.35 | - | -
O=C(Nc1cccc(-c2cccc(Cl)c2)c1)C1CCN(CC2CCOC2)CC1 (centres undefined) | - | . | . | - | 4.11 | 3.02 | - | mIAP inh confirm=-
O=C(CCCSc1ccccc1)Nc1nc(-c2ccco2)c(-c2ccco2)s1 | . | - | - | . | . | . | .
COc1cc2c(cc1OC)[C@H](C)N(C(=S)Nc1ccc(F)cc1)CC2 | - | . | . | - | 2.27 | - | -
CC(=O)Nc1ccc(S(=O)(=O)NCCC(=O)Nc2cc(C)ccn2)cc1 | - | . | . | - | - | - | .
COc1cc(C2c3c(-c4cc(Cl)c(C)cc4O)n[nH]c3C(=O)N2Cc2cccnc2)ccc1O (centres undefined) | - | - | - | - | - | - | .
CCn1c(C)nc2cc(C(=O)NNC(=S)Nc3ccc(Cl)cc3)ccc21 | - | . | . | - | - | - | .
O=C(Nc1ccc(Cl)cc1)C1CC(=O)n2c(nc3ccccc32)N1 (centres undefined) | - | - | - | - | 2 | 2.7 | - | mIAP inh confirm=-
Cc1cc(C)n(C(=O)C23CC4CC(CC(C4)C2)C3)n1 | - | - | - | - | 2.36 | - | -125.8
COc1ccc(OC)c(NC(=S)NCc2ccccc2OC)c1 | - | - | - | - | - | - | .
Cc1ccc2c(c1)Oc1ccc([N+](=O)[O-])cc1C(=O)N2 | - | - | - | - | 2.37 | - | -
